In ChEMBL document CHEMBL1955830, “Substituted azaquinazolinones as modulators of GHSr-1a for the treatment of type II diabetes and obesity” (Bioorg Med Chem Lett, 2012):

Columns and labels:
[1] = molecular target: Growth hormone secretagogue receptor type 1 (Homo sapiens, UniProt Q92847); assay: Displacement of [125I]-Ghrelin from human GHSR membranes overexpressing GSH-R1a by scintillation counting
Method in brief: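 Binding affinity (Ki) at GHS-R1a was measured by 125I-ghrelin displacement using commercial human GHS-R1a membranes.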

[2] = Antagonist activity at mouse GSH-R1a receptor expressed in HEK293 cells assessed as inhibition of ghrelin-induced calcium mobilization after 5 mins by FLIPR assay; type: functional, cell-based; details: HEK293, 5 min
Method in brief: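 Functional antagonism was measured as IC50 in a FLIPR Ca2+ mobilisation assay.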

[3] = molecular target: Voltage-gated inwardly rectifying potassium channel KCNH2 (Homo sapiens, UniProt Q12809); assay: Inhibition of human Erg by patch clamp assay; details: for pIC50: human
Chain of Voltage-gated inwardly rectifying potassium channel KCNH2 (Q12809 whole entry): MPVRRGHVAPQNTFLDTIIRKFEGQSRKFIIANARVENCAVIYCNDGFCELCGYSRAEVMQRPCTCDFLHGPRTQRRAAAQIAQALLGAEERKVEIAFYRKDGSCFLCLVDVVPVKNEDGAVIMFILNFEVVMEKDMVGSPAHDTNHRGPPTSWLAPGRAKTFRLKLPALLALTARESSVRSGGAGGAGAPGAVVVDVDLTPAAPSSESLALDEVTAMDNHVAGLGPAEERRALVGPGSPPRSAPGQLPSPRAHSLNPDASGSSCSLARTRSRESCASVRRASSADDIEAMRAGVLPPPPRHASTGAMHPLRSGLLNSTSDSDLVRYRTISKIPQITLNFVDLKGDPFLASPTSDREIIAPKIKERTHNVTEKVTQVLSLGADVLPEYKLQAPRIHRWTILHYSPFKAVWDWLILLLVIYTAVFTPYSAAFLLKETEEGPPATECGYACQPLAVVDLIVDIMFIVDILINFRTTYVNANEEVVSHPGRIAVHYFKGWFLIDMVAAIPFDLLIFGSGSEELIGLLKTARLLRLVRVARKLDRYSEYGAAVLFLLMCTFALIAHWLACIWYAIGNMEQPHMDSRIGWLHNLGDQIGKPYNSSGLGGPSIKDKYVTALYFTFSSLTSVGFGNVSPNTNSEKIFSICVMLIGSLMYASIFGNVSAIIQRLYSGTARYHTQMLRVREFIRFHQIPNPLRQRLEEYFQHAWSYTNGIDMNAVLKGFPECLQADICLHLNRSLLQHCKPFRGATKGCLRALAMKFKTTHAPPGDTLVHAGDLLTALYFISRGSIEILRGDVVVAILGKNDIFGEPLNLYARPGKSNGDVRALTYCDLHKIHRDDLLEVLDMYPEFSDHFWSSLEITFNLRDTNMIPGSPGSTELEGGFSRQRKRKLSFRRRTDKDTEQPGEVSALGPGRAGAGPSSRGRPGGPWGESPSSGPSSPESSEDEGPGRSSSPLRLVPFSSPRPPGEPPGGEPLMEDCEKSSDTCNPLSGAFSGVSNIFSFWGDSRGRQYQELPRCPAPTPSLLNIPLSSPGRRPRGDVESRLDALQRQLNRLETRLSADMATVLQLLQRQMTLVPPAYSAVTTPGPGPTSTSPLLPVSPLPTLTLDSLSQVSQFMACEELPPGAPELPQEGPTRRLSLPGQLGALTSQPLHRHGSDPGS

[4] = AUC in Sprague-Dawley rat at 3 mg/kg, po; type: ADME, organism-based; set-up: dose 3 mg/kg, route oral; details: plasma
Method in brief: (§1)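 Male Sprague-Dawley rats were dosed with compound formulated in 20% trappsol in water for injection as the vehicle.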

[5] = Volume of distribution at steady state in Sprague-Dawley rat at 1 mg/kg, iv; type: ADME, organism-based; set-up: dose 1 mg/kg, route intravenous; details: in vivo, read-out: Vdss; method in brief: as §1
[6] = Oral bioavailability in Sprague-Dawley rat at 1 mg/kg; type: ADME, organism-based; details: in vivo, 3 mg/kg, in the assay text read “3 mg/kg” for “1 mg/kg”; method in brief: as §1
[7] = Half life in Sprague-Dawley rat at 1 mg/kg, iv; type: ADME, organism-based; set-up: dose 1 mg/kg, route intravenous; details: in vivo; method in brief: as §1
[8] = AUC in Sprague-Dawley rat at 1 mg/kg, iv; type: ADME, organism-based; set-up: dose 1 mg/kg, route intravenous; details: plasma; method in brief: as §1
[9] = tested on: Rattus norvegicus; assay: Clearance in Sprague-Dawley rat at 1 mg/kg, iv; type: ADME, organism-based; set-up: dose 1 mg/kg, route intravenous; details: in vivo; method in brief: as §1
[10] = molecular target: T1, Muscarinic acetylcholine receptor M2 (Homo sapiens) (UniProt P08172); assay: Inhibition of muscarinic M2 receptor at 10 uM
T1 sequence (whole entry): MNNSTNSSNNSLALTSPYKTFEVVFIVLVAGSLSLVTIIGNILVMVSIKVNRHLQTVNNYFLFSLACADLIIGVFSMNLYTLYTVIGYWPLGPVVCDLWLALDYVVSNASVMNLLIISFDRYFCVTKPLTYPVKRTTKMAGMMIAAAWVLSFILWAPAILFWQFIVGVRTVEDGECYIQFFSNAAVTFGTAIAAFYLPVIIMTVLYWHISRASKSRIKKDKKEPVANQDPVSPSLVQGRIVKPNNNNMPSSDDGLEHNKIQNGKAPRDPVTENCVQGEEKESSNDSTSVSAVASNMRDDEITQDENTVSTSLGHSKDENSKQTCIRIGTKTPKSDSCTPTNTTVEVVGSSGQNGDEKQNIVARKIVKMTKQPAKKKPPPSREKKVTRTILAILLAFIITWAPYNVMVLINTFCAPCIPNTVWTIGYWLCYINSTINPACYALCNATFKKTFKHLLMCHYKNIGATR

[11] = molecular target: 5-hydroxytryptamine receptor 2B (Homo sapiens) (UniProt P41595); assay: Inhibition of 5-HT2B at 10 uM
Chain of 5-hydroxytryptamine receptor 2B (Homo sapiens) (P41595 whole entry): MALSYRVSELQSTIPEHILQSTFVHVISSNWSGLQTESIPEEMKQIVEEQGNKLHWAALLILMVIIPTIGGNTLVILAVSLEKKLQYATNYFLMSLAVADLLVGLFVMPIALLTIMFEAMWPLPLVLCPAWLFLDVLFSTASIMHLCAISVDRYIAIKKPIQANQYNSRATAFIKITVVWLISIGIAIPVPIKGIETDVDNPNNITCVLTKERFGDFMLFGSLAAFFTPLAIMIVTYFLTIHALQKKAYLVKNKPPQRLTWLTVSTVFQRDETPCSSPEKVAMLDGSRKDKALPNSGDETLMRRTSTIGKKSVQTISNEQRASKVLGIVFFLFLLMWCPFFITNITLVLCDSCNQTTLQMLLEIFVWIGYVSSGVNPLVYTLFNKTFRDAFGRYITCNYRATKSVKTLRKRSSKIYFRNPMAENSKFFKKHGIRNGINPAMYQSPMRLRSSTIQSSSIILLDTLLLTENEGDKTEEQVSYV

[12] = molecular target: T2, Muscarinic acetylcholine receptor M1 (Homo sapiens) (UniProt P11229); assay: Inhibition of muscarinic M1 receptor at 10 uM
T2 sequence (whole entry): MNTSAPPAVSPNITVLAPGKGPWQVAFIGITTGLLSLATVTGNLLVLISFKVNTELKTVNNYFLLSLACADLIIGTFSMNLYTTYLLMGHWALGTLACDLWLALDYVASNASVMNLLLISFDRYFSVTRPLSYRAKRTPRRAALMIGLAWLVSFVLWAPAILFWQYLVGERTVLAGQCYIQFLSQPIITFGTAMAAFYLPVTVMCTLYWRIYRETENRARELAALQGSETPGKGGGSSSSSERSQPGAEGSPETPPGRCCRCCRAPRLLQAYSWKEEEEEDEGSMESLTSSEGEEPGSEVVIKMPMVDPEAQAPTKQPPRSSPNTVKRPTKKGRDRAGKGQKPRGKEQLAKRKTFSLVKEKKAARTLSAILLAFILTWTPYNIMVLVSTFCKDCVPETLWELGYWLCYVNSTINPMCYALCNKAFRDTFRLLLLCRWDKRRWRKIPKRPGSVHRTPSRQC

[13] = molecular target: hERG (KCNH2) (Homo sapiens, UniProt Q12809); assay: in vitro
Chain of hERG (KCNH2) (Q12809 whole entry): as the sequence (Q12809 whole entry) above

Chain of Growth hormone secretagogue receptor type 1 (Q92847 whole entry): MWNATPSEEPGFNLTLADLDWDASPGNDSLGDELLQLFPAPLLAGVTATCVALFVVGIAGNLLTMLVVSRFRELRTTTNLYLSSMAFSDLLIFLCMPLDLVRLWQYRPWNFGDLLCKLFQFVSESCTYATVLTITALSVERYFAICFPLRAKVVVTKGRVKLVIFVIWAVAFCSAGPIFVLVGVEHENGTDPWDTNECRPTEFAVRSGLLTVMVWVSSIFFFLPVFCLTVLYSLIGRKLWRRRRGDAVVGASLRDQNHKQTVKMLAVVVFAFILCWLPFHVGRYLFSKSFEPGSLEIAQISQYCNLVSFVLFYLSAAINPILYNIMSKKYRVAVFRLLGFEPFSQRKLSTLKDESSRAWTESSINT

Q: For `Cc1nc2ccc(Oc3ccc(Br)cc3F)nc2c(=O)n1C[C@H]1CCCN(C(C)C)C1`, which Ki [1] is on record?
A: 0.01 nM

Q: What about the IC50 [2] of the same molecule?
A: 2.3 nM

Q: What does the source list for `Cc1nc2cnc(Oc3ccc4ncsc4c3)cc2c(=O)n1C[C@H]1CCCN(C(C)C)C1`?
A: Ki [1]: 0.1 nM; IC50 [2]: 29.2 nM; IC50 [3]: 2400 nM; pIC50 [3]: 5.62

Q: With `Cc1nc2ccc(Oc3ccc(F)cc3)nc2c(=O)n1C[C@H]1CCCN(C(C)C)C1` as the molecule, how does the Ki [1] read?
A: 2 nM

Q: What about the AUC [4] of the same molecule?
A: 941 ng·h/mL

Q: And the Vd [5]?
A: 11.9 L/kg

Q: And the bioavailability [6]?
A: 60%

Q: And the IC50 [2]?
A: 185 nM

Q: What about the half-life [7] of the same molecule?
A: 7.16 h

Q: And the AUC [8]?
A: 523 ng·h/mL

Q: And the clearance [9]?
A: 32 mL/min/kg

Q: For `Cc1nc2ccc(Oc3ccc(-c4ccccc4)cc3)nc2c(=O)n1C[C@H]1CCCN(C(C)C)C1`, which Ki [1] is on record?
A: 0.4 nM

Q: And the IC50 [2]?
A: 37.7 nM

Q: Which Ki [1] does the source give for `Cc1nc2ncc(Oc3ccc(Br)cc3F)nc2c(=O)n1C[C@H]1CCCN(C(C)C)C1` here?
A: 0.05 nM

Q: And the IC50 [2]?
A: 1.17 nM

Q: For `Cc1nc2ccc(Oc3ccc(F)cc3)cc2c(=O)n1C[C@H]1CCCN(C(C)C)C1`, which inhibition [10] is on record?
A: > 50%

Q: And the Ki [1]?
A: 1 nM

Q: And the inhibition [11]?
A: > 50%

Q: What about the IC50 [2] of the same molecule?
A: 141 nM

Q: And the inhibition [12]?
A: > 50%

Q: Which Ki [1] does the source give for `Cc1nc2ncc(Oc3ccc(Br)cc3F)cc2c(=O)n1C[C@H]1CCCN(C(C)C)C1` here?
A: 0.16 nM

Q: And the IC50 [2]?
A: 26 nM

Q: And the IC50 [3]?
A: 1300 nM

Q: For `Cc1nc2cnc(Oc3ccc4c(c3)ncn4C)cc2c(=O)n1C[C@H]1CCCN(C(C)C)C1`, which Ki [1] is on record?
A: 0.5 nM

Q: And the IC50 [2]?
A: 137 nM

Q: Which Ki [1] does the source give for `Cc1nc2ccc(Oc3ccc(F)c4cccnc34)nc2c(=O)n1C[C@H]1CCCN(C(C)C)C1` here?
A: 2.6 nM

Q: What about the IC50 [2] of the same molecule?
A: 131 nM

Q: What about the IC50 [3] of the same molecule?
A: 130 nM

Q: With `Cc1nc2cnc(Oc3ccc(F)cc3)cc2c(=O)n1C[C@H]1CCCN(C(C)C)C1` as the molecule, how does the Ki [1] read?
A: 3.4 nM

Q: And the IC50 [2]?
A: 399 nM

Q: Which Ki [1] does the source give for `Cc1nc2ncc(Oc3ccc(F)cc3)cc2c(=O)n1C[C@H]1CCCN(C(C)C)C1` here?
A: 6.7 nM

Q: What about the IC50 [2] of the same molecule?
A: 357 nM

Q: With `Cc1nc2cnc(Oc3ccc(Cl)cc3F)cc2c(=O)n1C[C@H]1CCCN(C(C)C)C1` as the molecule, how does the Ki [1] read?
A: 0.2 nM

Q: And the IC50 [2]?
A: 146 nM

Q: What about the IC50 [3] of the same molecule?
A: 130 nM

Q: What about the pIC50 [3] of the same molecule?
A: 6.89

Q: And the selectivity ratio [13]?
A: 10

Q: Which results are given for `Cc1nc2ncc(Oc3ccc4c(c3)OCO4)nc2c(=O)n1C[C@H]1CCCN(C(C)C)C1`?
A: Ki [1]: 1.5 nM; IC50 [2]: 16.5 nM

Q: What does the source list for `Cc1nc2cnc(Oc3cccc4cccnc34)cc2c(=O)n1C[C@H]1CCCN(C(C)C)C1`?
A: IC50 [3]: 25100 nM; pIC50 [3]: 4.6

Q: With `Cc1nc2ccc(Oc3ccc(Cl)cc3F)nc2c(=O)n1C[C@H]1CCCN(C(C)C)C1` as the molecule, how does the Ki [1] read?
A: 0.2 nM

Q: And the AUC [4]?
A: 736 ng·h/mL

Q: And the Vd [5]?
A: 6.64 L/kg

Q: What about the bioavailability [6] of the same molecule?
A: 35%

Q: What about the IC50 [2] of the same molecule?
A: 2 nM

Q: What about the half-life [7] of the same molecule?
A: 4.71 h

Q: And the AUC [8]?
A: 695 ng·h/mL

Q: And the clearance [9]?
A: 24 mL/min/kg

Q: For `Cc1nc2ncc(Oc3ccc4ncsc4c3)nc2c(=O)n1C[C@H]1CCCN(C(C)C)C1`, which Ki [1] is on record?
A: 0.26 nM

Q: What about the IC50 [2] of the same molecule?
A: 5.7 nM

Q: For `COc1ccc(Cn2c(CCc3c[nH]c4ccccc34)nnc2[C@@H](Cc2c[nH]c3ccccc23)NC(=O)[C@@H]2CCCN2)c(OC)c1`, which IC50 [2] is on record?
A: 5.6 nM

Q: What does the source list for `Cc1nc2cnc(Oc3ccc(F)c4cccnc34)cc2c(=O)n1C[C@H]1CCCN(C(C)C)C1`?
A: Ki [1]: 6.6 nM; IC50 [2]: 1440 nM; IC50 [3]: 9400 nM

Q: Which results are given for `Cc1nc2ncc(Oc3ccc(F)cc3)nc2c(=O)n1C[C@H]1CCCN(C(C)C)C1`?
A: Ki [1]: 3.1 nM; AUC [4]: 1170 ng·h/mL; Vd [5]: 2.87 L/kg; bioavailability [6]: 33%; IC50 [2]: 587 nM; half-life [7]: 3.01 h; AUC [8]: 1170 ng·h/mL; clearance [9]: 13 mL/min/kg

Q: For `COc1ccc2cccc(Oc3ccc4nc(C)n(C[C@H]5CCCN(C(C)C)C5)c(=O)c4n3)c2n1`, which Ki [1] is on record?
A: 3.1 nM

Q: And the IC50 [2]?
A: 118 nM

Q: With `Cc1nc2ncc(Oc3ccc(Cl)cc3F)nc2c(=O)n1C[C@H]1CCCN(C(C)C)C1` as the molecule, how does the Ki [1] read?
A: 0.6 nM

Q: And the IC50 [2]?
A: 102 nM

Q: With `Cc1nc2cnc(Oc3ccc4c(c3)OCO4)cc2c(=O)n1C[C@H]1CCCN(C(C)C)C1` as the molecule, how does the Ki [1] read?
A: 0.3 nM

Q: What about the IC50 [2] of the same molecule?
A: 86.5 nM

Q: Which results are given for `Cc1nc2ccc(Oc3ccc4c(c3)OCO4)nc2c(=O)n1C[C@H]1CCCN(C(C)C)C1`?
A: Ki [1]: 0.9 nM; IC50 [2]: 19.2 nM

Q: For `Cc1nc2ccc(Oc3ccc4ncsc4c3)nc2c(=O)n1C[C@H]1CCCN(C(C)C)C1`, which Ki [1] is on record?
A: 0.01 nM

Q: What about the IC50 [2] of the same molecule?
A: 2.7 nM

Q: With `Cc1nc2ncc(Oc3ccc(-c4ccccc4)cc3)cc2c(=O)n1C[C@H]1CCCN(C(C)C)C1` as the molecule, how does the Ki [1] read?
A: 1.7 nM

Q: And the IC50 [2]?
A: 131 nM

Q: Which Ki [1] does the source give for `Cc1nc2ncc(Oc3ccc4c(c3)ncn4C)nc2c(=O)n1C[C@H]1CCCN(C(C)C)C1` here?
A: 5 nM

Q: What about the IC50 [2] of the same molecule?
A: 51.8 nM

Q: Which IC50 [2] does the source give for `Nc1nc(N)c(-c2ccc(NC(=O)C3CC3)cc2)c(COCc2ccccc2)n1` here?
A: 188 nM

Q: With `Cc1nc2ncc(Oc3ccc(-c4ccccc4)cc3)nc2c(=O)n1C[C@H]1CCCN(C(C)C)C1` as the molecule, how does the Ki [1] read?
A: 0.27 nM

Q: What about the IC50 [2] of the same molecule?
A: 80 nM

Q: What does the source list for `Cc1nc2ncc(Oc3ccc(F)c4cccnc34)nc2c(=O)n1C[C@H]1CCCN(C(C)C)C1`?
A: Ki [1]: 1.9 nM; IC50 [2]: 142 nM; IC50 [3]: > 33000 nM
